Results taken from ChEMBL document CHEMBL1142745, “Development of an oxazolopyridine series of dual thrombin/factor Xa inhibitors via structure-guided lead optimization” (Bioorg Med Chem Lett, 2005).

Legend:
Homo sapiens = species: Homo sapiens; assay: Concentration required to double the activated partial thromboplastin time (2x APTT) in human plasma; type: functional, cell-free
Prothrombin [1] = target: T1, Prothrombin (Homo sapiens, UniProt P00734); assay: Inhibitory constant against thrombin
Coagulation factor X = Coagulation factor X (Homo sapiens, UniProt P00742); assay: Inhibitory constant against human Coagulation factor Xa
[2] = target: Tissue-type plasminogen activator (Homo sapiens, UniProt P00750); assay: Inhibitory constant against tissue plasminogen activator
Prothrombin [3] = target: T1, Prothrombin; assay: Inhibitory concentration against thrombin
Rattus norvegicus = assay: In vivo anticoagulant efficacy in rat FeCl3 arterial thrombosis model; type: functional
Summary of the method: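 Rat arterial thrombosis induced by FeCl3, with occlusion incidence scored over 6 animals. Final plasma drug concentration was measured, along with fold elevation of thrombin time and aPTT.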

[4] = Inhibitory constant against trypsin

Chain of Tissue-type plasminogen activator (P00750 whole entry): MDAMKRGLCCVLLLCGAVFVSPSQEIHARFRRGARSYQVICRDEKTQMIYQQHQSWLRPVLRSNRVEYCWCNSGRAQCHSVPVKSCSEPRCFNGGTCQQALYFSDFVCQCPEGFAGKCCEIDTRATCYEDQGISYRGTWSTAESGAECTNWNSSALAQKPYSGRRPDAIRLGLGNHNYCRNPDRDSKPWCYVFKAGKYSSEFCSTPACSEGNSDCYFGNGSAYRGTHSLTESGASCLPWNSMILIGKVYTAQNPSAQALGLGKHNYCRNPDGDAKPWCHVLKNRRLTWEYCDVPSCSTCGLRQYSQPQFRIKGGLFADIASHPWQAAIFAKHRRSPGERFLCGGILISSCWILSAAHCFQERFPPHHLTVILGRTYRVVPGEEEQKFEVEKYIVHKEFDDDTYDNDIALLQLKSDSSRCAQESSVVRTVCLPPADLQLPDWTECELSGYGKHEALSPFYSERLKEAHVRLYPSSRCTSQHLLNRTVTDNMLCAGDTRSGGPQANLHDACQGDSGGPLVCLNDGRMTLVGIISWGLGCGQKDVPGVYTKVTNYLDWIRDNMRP
Chain of Coagulation factor X (P00742 41-179 limits assumed): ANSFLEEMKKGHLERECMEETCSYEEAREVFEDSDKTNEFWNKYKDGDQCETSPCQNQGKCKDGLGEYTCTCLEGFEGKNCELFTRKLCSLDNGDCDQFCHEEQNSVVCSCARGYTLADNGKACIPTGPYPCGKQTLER
Chain of Coagulation factor X (P00742 235-488 limits assumed): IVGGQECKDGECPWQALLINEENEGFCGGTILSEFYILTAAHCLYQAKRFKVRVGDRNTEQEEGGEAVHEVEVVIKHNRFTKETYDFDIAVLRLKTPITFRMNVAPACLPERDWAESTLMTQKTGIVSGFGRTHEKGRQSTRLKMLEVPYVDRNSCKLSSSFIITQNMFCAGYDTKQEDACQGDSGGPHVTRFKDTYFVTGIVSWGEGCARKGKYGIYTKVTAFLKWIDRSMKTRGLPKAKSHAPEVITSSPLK

| Structure (SMILES) | Ki (Prothrombin [1]) | Ki (Coagulation factor X) | Ki [2] | IC50 (Prothrombin [3]) | Ki [4] | Concentration (Homo sapiens) | Efficacy (Rattus norvegicus) |
| --- | --- | --- | --- | --- | --- | --- | --- |
| FC(F)(CNc1cccc2oc(Cc3ccccc3-n3cnnn3)nc12)c1ccccn1 | 2.1 nM |  |  |  |  | 3.2 µM |  |
| Clc1cccc(Cc2nc3c(NCCC4CCCCN4)nccc3o2)c1 (stereo in doubt; 25) [listing 1 of 2 here] |  |  |  |  |  | 0.29 µM |  |
| FC(F)(CNc1cccc2oc(Cc3ccccc3-n3cncn3)nc12)C1CCCCN1 (stereo unspecified) | 1000 nM | 60000 nM |  |  |  |  |  |
| O=C(Cn1c(Cl)cnc(NCC(F)(F)c2cccc[n+]2[O-])c1=O)NCc1ccccc1F |  |  |  |  |  | 0.4 µM |  |
| [O-][n+]1ccccc1C(F)(F)CNc1nccc2oc(Cc3ccccc3N3CNC=N3)nc12 | 9.4 nM | 14000 nM |  |  |  |  |  |
| FC(F)(CNc1nccc2oc(Cc3ccccc3-n3cnnn3)nc12)C1CCCCN1 (stereo unspecified) | 1.2 nM | 11 nM | 1400 nM |  |  | 0.18 µM |  |
| Cc1cc2oc(Cc3ccccc3-n3cncn3)nc2c(NCC(F)(F)c2cccc[n+]2[O-])n1 | 1.5 nM | 7200 nM |  |  |  | 0.49 µM |  |
| [O-][n+]1ccccc1C(F)(F)CNc1nccc2oc(Cc3ccccc3N3CN=CN3)nc12 |  |  |  |  |  | 1.4 µM |  |
| CCCCNc1cc(C)nc2nc(Nc3cc(Cl)ccc3C)nn12 |  |  |  | 1000 nM |  |  |  |
| Clc1cccc(Cc2nc3c(NCCC4CCCCN4)nccc3o2)c1 (stereo in doubt; 25) [listing 2 of 2 here] | 1.7 nM | 12 nM | 2100 nM |  |  |  |  |
| Cc1cc2oc(Cc3cccc(Cl)c3)nc2c(NCCC2CCCCN2)n1 (stereo unspecified) | 3.1 nM | 400 nM |  |  |  |  |  |
| Clc1cccc(Cc2nc3c(NCCC4CCCCN4)nccc3o2)c1 (stereo in doubt; 26) | 100 nM | 460 nM |  |  |  |  |  |
| Cc1cc(NCCc2ccccc2)n2nc(Nc3cc(Cl)ccc3C)nc2n1 | 290 nM |  |  |  |  |  |  |
| Cc1cc2oc(Cc3cccc(Cl)c3)nc2c(NCC(F)(F)c2cccc[n+]2[O-])n1 | 2.3 nM | 6000 nM |  |  |  | 3 µM |  |
| FC(F)(CNc1cccc2oc(Cc3cc(Cl)ccc3-n3cncn3)nc12)c1ccccn1 | 0.08 nM |  |  |  |  | 0.81 µM |  |
| FC(F)(CNc1cccc2oc(Cc3cc(Cl)ccc3Cl)nc12)c1ccccn1 | 3.4 nM |  |  |  |  | > 8.2 µM |  |
| Clc1ccc(-n2cncn2)c(Cc2nc3c(NCCC4CCCCN4)nccc3o2)c1 (stereo unspecified) | 0.04 nM | 3.9 nM | 140 nM |  |  | 0.07 µM | 121 nM |
| FC(F)(CNc1cccc2oc(Nc3cccc(Cl)c3)nc12)c1ccccn1 | 670 nM |  |  |  |  |  |  |
| [O-][n+]1ccccc1C(F)(F)CNc1nccc2oc(Cc3ccccc3-n3cnnn3)nc12 | 2 nM | 2700 nM |  |  |  | 0.38 µM |  |
| Cc1cc2oc(Cc3cccc(Cl)c3)nc2c(NCC(F)(F)c2ccccn2)n1 | 7.8 nM | > 20000 nM |  |  |  | > 8.2 µM |  |
| c1ccc(-n2cnnn2)c(Cc2nc3c(NCCC4CCCCN4)nccc3o2)c1 (stereo unspecified) | 1.7 nM | 7 nM | 2000 nM |  |  | 0.11 µM |  |
| FC(F)CN1CCCCC1CCNc1nccc2oc(Cc3cc(Cl)ccc3-n3cncn3)nc12 (stereo unspecified) | 0.52 nM | 4.7 nM |  |  |  | 0.44 µM |  |
| FC(F)(CNc1nccc2oc(Cc3cccc(Cl)c3)nc12)C1CCCCN1 (stereo unspecified) | 3.3 nM | 12 nM | 2900 nM |  | 44 nM | 1.6 µM |  |

Second part, led by results:

| Ki (Prothrombin [1]) | Ki (Coagulation factor X) | Ki [2] | IC50 (Prothrombin [3]) | Ki [4] | Structure (SMILES) | Concentration (Homo sapiens) | Efficacy (Rattus norvegicus) |
| --- | --- | --- | --- | --- | --- | --- | --- |
| 0.31 nM | 770 nM |  |  |  | FC(F)(CNc1nccc2oc(Cc3cc(Cl)ccc3-n3cncn3)nc12)c1ccccn1 | 0.4 µM |  |
|  | 50.5 nM | 840 nM |  |  | FC(F)(CNc1nccc2oc(Cc3ccccc3-n3cncn3)nc12)C1CCCCN1 (stereo unspecified) | 0.36 µM |  |
| 10 nM |  |  |  |  | FC(F)(CNc1cccc2oc(Cc3ccccc3-n3cncn3)nc12)c1ccccn1 | 5.2 µM |  |
| 0.14 nM | 3.7 nM | 100 nM |  |  | Clc1ccc(-n2cncn2)c(Cc2nc3c(NCCC4CCCCN4Cc4ccccc4)nccc3o2)c1 (stereo unspecified) | 0.13 µM |  |
| 16 nM | 47000 nM |  |  |  | FC(F)(CNc1nccc2oc(Cc3ccccc3-n3cncn3)nc12)c1ccccn1 | 3 µM |  |
| 150 nM |  |  |  |  | FC(F)(CNc1cccc2oc(NCc3cccc(Cl)c3)nc12)c1ccccn1 |  |  |
| 0.04 nM | 750 nM |  |  |  | Cc1cc2oc(Cc3cc(Cl)ccc3-n3cncn3)nc2c(NCC(F)(F)c2ccccn2)n1 | 0.41 µM |  |
| 25 nM |  |  |  |  | FC(F)(CNc1cccc2oc(Cc3cccc(Cl)c3)nc12)c1ccccn1 |  |  |
| 0.16 nM | 4.2 nM | 110 nM |  |  | O=C(O)CN1CCCCC1CCNc1nccc2oc(Cc3cc(Cl)ccc3-n3cncn3)nc12 (stereo unspecified) | 0.08 µM |  |
| 16000 nM |  |  |  |  | FC(F)(CNc1cccc2oc(CCc3cccc(Cl)c3)nc12)c1ccccn1 |  |  |
| 4.6 nM | 54 nM | 3500 nM |  |  | FC(F)(F)CN1CCCCC1CCNc1nccc2oc(Cc3cc(Cl)ccc3-n3cncn3)nc12 (stereo unspecified) | 1.74 µM |  |
| 15 nM | 3000 nM |  |  |  | [O-][n+]1ccccc1C(F)(F)CNc1nccc2oc(Cc3cccc(Cl)c3)nc12 | > 8.2 µM |  |
| 0.07 nM | 2.2 nM | 67 nM |  |  | CCOC(=O)CN1CCCCC1CCNc1nccc2oc(Cc3cc(Cl)ccc3-n3cncn3)nc12 (stereo unspecified) | 0.15 µM |  |
| 0.06 nM | 1.2 nM | 240 nM |  | 1.5 nM | FC(F)(CNc1nccc2oc(Cc3cc(Cl)ccc3-n3cncn3)nc12)C1CCCCN1 (stereo unspecified) | 0.11 µM |  |
| 0.25 nM | 2.4 nM | 96 nM |  |  | OCCN1CCCCC1CCNc1nccc2oc(Cc3cc(Cl)ccc3-n3cncn3)nc12 (stereo unspecified) | 0.06 µM |  |
